# In article PMC8682075 (Biochimie, 2020):
# “Also recorded” adds a separate entry of the source.
# What was measured:
# [1] = system: MMUT variants G648D, V633G, G717V, P86L, Y100C, Y231N; test: Activity screen; type: biochemical, human; conditions: cobamide 1 μM, variants 0.1 μM (G717V 1 μM), 30 minutes
# Summary of the method: (§1)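 At 30 °C, reaction was started with thiokinase, MgCl₂, ADP and methylmalonyl-CoA. Final levels were cofactor 1 μM and (R)-methylmalonyl-CoA 2 mM. Enzyme was WT 0.01 μM, G717V 1 μM, other variants 0.1 μM. After 30 min, an aliquot went into 2.5 mM DTNB; CoA was taken from A412 (ε 14,150 M⁻¹ cm⁻¹).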
# [2] = biological target: T1, MMUT WT (Homo sapiens, UniProt P22033); test: Activity screen; type: biochemical; conditions: cobamide 1 μM, MMUT WT 0.01 μM, 30 minutes
# T1 sequence (P22033 33-750): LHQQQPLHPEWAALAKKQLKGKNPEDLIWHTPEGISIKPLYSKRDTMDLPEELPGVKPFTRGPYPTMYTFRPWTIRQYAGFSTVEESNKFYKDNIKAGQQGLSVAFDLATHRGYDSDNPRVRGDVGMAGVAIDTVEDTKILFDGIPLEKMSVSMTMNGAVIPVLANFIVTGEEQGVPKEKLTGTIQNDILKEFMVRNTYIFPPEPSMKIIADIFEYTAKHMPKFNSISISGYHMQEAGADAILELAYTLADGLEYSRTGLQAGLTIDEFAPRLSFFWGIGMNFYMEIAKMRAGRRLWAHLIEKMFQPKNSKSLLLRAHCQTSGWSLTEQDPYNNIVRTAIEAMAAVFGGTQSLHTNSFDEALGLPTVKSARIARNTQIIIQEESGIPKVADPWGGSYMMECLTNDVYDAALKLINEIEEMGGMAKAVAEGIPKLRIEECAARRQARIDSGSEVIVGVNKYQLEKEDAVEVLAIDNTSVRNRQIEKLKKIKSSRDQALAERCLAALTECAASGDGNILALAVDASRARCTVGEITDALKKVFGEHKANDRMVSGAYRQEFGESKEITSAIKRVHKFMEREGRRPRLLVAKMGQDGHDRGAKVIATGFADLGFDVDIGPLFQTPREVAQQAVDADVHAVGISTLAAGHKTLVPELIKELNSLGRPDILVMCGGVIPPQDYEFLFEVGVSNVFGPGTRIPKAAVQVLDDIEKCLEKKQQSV
# Summary of the method: as §1
# [3] = system: Human intrinsic factor (IF); conditions: cited from earlier work
# [4] = biological target: T2, MMUT (methylmalonyl-CoA mutase) (Homo sapiens, UniProt P22033); test: Coupled thiokinase/DTNB spectrophotometric MMUT activity assay; type: biochemical; conditions: for MMUT activity with the cobamide (in words): coupled spectrophotometric assay; for KM, app relative to AdoCbl: higher than AdoCbl
# T2 sequence (P22033 33-750): T1 sequence (P22033 33-750)
# Summary of the method: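 In the coupled kinetic assay, succinyl-CoA was converted by thiokinase to CoA, which was detected spectrophotometrically with DTNB. C-terminally His-tagged MMUT was at 10 nM. Enzymatically made (R)-methylmalonyl-CoA was fixed at 4 mM. Adenosylated cofactor was varied per cofactor, from 0.031 μM at lowest to 12 μM at highest. K_M,app and k_cat come from ≥5 replicates over ≥2 independent experiments and two biological samples.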
# [5] = biological target: T2, MMUT (methylmalonyl-CoA mutase); test: Binding kinetics by stopped-flow fluorescence spectroscopy; conditions: MMUT 0.2 μM, cobamide 4.8 – 16.2 μM (to 24.3 μM for Ado[Phe]Cba)
# Summary of the method: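 Stopped-flow fluorimetry used C-terminally His-tagged MMUT at 0.2 μM final after mixing. Adenosylated cofactor was added at 4.8, 7.2, 10.8 and 16.2 μM (24.3 μM for one cofactor). Excitation was 282 nm, with emission through a 320 nm long-pass filter. Traces, minus the buffer-addition control, were fitted to first-order exponential decay to give k_obs. k_on was the slope of k_obs versus concentration, from four technical replicates.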
# [6] = biological target: T2, MMUT (methylmalonyl-CoA mutase); test: Cobamide equilibrium binding by quenching of intrinsic protein fluorescence; conditions: for binding to MMUT (in words): micromolar cobamide concentrations
# Summary of the method: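 Fluorescence quenching used MMUT at 0.2 μM, from N-terminal His-tag (E. coli BL21(DE3)pLysS) and C-terminal His-tag preparations. Adenosylated cofactor was titrated at 0.19–2.5 μM or 0.23–2.5 μM, depending on cofactor class. Plate-reader excitation/emission was 282/340 nm. Kd came from a quadratic fit allowing for ligand depletion. Values were averaged over ≥5 technical replicates from ≥2 independent experiments.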
compound,measurement,setting,value
"C/C1=C2/[N-][C@H]([C@H](CC(N)=O)[C@@]2(C)CCC(=O)NC[C@@H](C)OP(=O)([O-])O[C@H]2[C@@H](O)[C@@H](n3cnc4cccc(N)c43)O[C@@H]2CO)[C@]2(C)N=C(/C(C)=C3N=C(/C=C4N=C1[C@@H](CCC(N)=O)C\4(C)C)[C@@H](CCC(N)=O)[C@]\3(C)CC(N)=O)[C@@H](CCC(N)=O)[C@]2(C)CC(N)=O.[CH2-][C@H]1O[C@@H](n2cnc3c(N)ncnc32)[C@H](O)[C@@H]1O.[Co+3] [K, 7-aminobenzimidazolylcobamide]",activity of MMUT variants with the cobamide (in words),[1],partially or entirely lost the ability to use
same,activity of WT MMUT with the cobamide (in words),[2],active
cyano-para-cresolylcobamide [CN[Cre]Cba],IF affinity (in words),[3],low affinity
C/C1=C2/[N-][C@H]([C@H](CC(N)=O)[C@@]2(C)CCC(=O)NC[C@@H](C)OP(=O)([O-])O[C@H]2[C@@H](O)[C@@H](n3cnc4cc(C)ccc43)O[C@@H]2CO)[C@]2(C)N=C(/C(C)=C3N=C(/C=C4N=C1[C@@H](CCC(N)=O)C\4(C)C)[C@@H](CCC(N)=O)[C@]\3(C)CC(N)=O)[C@@H](CCC(N)=O)[C@]2(C)CC(N)=O.[CH2-][C@H]1O[C@@H](n2cnc3c(N)ncnc32)[C@H](O)[C@@H]1O.[Co+3] [Ado[5-MeBza]Cba],MMUT activity with the cobamide (in words),[4],active
same,activity of WT MMUT with the cobamide (in words),[2],active
6-azabenzimidazolylcobamide,activity of WT MMUT with the cobamide (in words),[2],No activity
"C/C1=C2/[N-][C@H]([C@H](CC(N)=O)[C@@]2(C)CCC(=O)NC[C@@H](C)OP(=O)([O-])O[C@H]2[C@@H](O)[C@@H](n3cnc4cccc(C)c43)O[C@@H]2CO)[C@]2(C)N=C(/C(C)=C3N=C(/C=C4N=C1[C@@H](CCC(N)=O)C\4(C)C)[C@@H](CCC(N)=O)[C@]\3(C)CC(N)=O)[C@@H](CCC(N)=O)[C@]2(C)CC(N)=O.[CH2-][C@H]1O[C@@H](n2cnc3c(N)ncnc32)[C@H](O)[C@@H]1O.[Co+3] [J, 7-methylbenzimidazolylcobamide]",activity of MMUT variants with the cobamide (in words),[1],partially or entirely lost the ability to use
same,activity of WT MMUT with the cobamide (in words),[2],active
C/C1=C2/[N-][C@H]([C@H](CC(N)=O)[C@@]2(C)CCC(=O)NC[C@@H](C)OP(=O)([O-])O[C@H]2[C@@H](O)[C@@H](Oc3ccc(C)cc3)O[C@@H]2CO)[C@]2(C)N=C(/C(C)=C3N=C(/C=C4N=C1[C@@H](CCC(N)=O)C\4(C)C)[C@@H](CCC(N)=O)[C@]\3(C)CC(N)=O)[C@@H](CCC(N)=O)[C@]2(C)CC(N)=O.[CH2-][C@H]1O[C@@H](n2cnc3c(N)ncnc32)[C@H](O)[C@@H]1O.[Co+3] [Ado[Cre]Cba],activity of MMUT variants with the cobamide (in words),[1],supported activity to a large extent in all of the variants
same,"KM, app (in words)",[4],in the range of the benzimidazolyl cobamides
same,MMUT activity with the cobamide (in words),[4],active
same,activity of WT MMUT with the cobamide (in words),[2],active
same,kon relative to AdoCbl (in words),[5],about six times higher
same,binding to MMUT (in words),[6],bound too strongly to measure a Kd value; also recorded: higher affinity for Ado[Cre]Cba than AdoCbl
purinylcobamide,activity of WT MMUT with the cobamide (in words),[2],No activity
"C/C1=C2/[N-][C@H]([C@H](CC(N)=O)[C@@]2(C)CCC(=O)NC[C@@H](C)OP(=O)([O-])O[C@H]2[C@@H](O)[C@@H](n3cnc4nc(C)nc(N)c43)O[C@@H]2CO)[C@]2(C)N=C(/C(C)=C3N=C(/C=C4N=C1[C@@H](CCC(N)=O)C\4(C)C)[C@@H](CCC(N)=O)[C@]\3(C)CC(N)=O)[C@@H](CCC(N)=O)[C@]2(C)CC(N)=O.[CH2-][C@H]1O[C@@H](n2cnc3c(N)ncnc32)[C@H](O)[C@@H]1O.[Co+3] [Ado[2-MeAde]Cba, adenosyl-2-methyladeninylcobamide]",IF binding relative to AdoCbl,[3],six orders of magnitude more weakly
adenosyladeninylcobamide [Ado[Ade]Cba],IF binding relative to AdoCbl,[3],six orders of magnitude more weakly
adenosyl-5-fluorobenzimidazolylcobamide [compound P],activity of MMUT variants with the cobamide (in words),[1],some variants also had appreciable activity
same,activity of WT MMUT with the cobamide (in words),[2],active
C/C1=C2/[N-][C@H]([C@H](CC(N)=O)[C@@]2(C)CCC(=O)NC[C@@H](C)O)[C@]2(C)N=C(/C(C)=C3N=C(/C=C4N=C1[C@@H](CCC(N)=O)C\4(C)C)[C@@H](CCC(N)=O)[C@]\3(C)CC(N)=O)[C@@H](CCC(N)=O)[C@]2(C)CC(N)=O.[CH2-][C@H]1O[C@@H](n2cnc3c(N)ncnc32)[C@H](O)[C@@H]1O.[Co] [Ado-cobinamide],binding to MMUT (in words),[6],lower affinity than AdoCbl
6-methyladeninylcobamide,activity of WT MMUT with the cobamide (in words),[2],No activity
C/C1=C2/[N-][C@H]([C@H](CC(N)=O)[C@@]2(C)CCC(=O)NC[C@@H](C)O)[C@]2(C)N=C(/C(C)=C3N=C(/C=C4N=C1[C@@H](CCC(N)=O)C\4(C)C)[C@@H](CCC(N)=O)[C@]\3(C)CC(N)=O)[C@@H](CCC(N)=O)[C@]2(C)CC(N)=O.[Co+3] [cobinamide],IF affinity (in words),[3],low affinity
C/C1=C2/[N-][C@H]([C@H](CC(N)=O)[C@@]2(C)CCC(=O)NC[C@@H](C)OP(=O)([O-])O[C@H]2[C@@H](O)[C@@H](n3cnc4ccccc43)O[C@@H]2CO)[C@]2(C)N=C(/C(C)=C3N=C(/C=C4N=C1[C@@H](CCC(N)=O)C\4(C)C)[C@@H](CCC(N)=O)[C@]\3(C)CC(N)=O)[C@@H](CCC(N)=O)[C@]2(C)CC(N)=O.[CH2-][C@H]1O[C@@H](n2cnc3c(N)ncnc32)[C@H](O)[C@@H]1O.[Co+3] [Ado[Bza]Cba],MMUT activity with the cobamide (in words),[4],active
same,"KM, app relative to AdoCbl",[4],10 fold
same,activity of WT MMUT with the cobamide (in words),[2],active
same,difference in Kd relative to AdoCbl,[6],~ 25 fold
cyanobenzimidazolylcobamide [CN[Bza]Cba],"IF affinity, lower than affinity for CNCbl",[3],no more than 2 fold
cyano-5-hydroxybenzimidazolylcobamide [CN[5-OHBza]Cba],"IF affinity, lower than affinity for CNCbl",[3],no more than 2 fold
3-deazaadeninylcobamide,activity of WT MMUT with the cobamide (in words),[2],No activity
"C/C1=C2/[N-][C@H]([C@H](CC(N)=O)[C@@]2(C)CCC(=O)NC[C@@H](C)OP(=O)([O-])O[C@H]2[C@@H](O)[C@@H](Oc3ccccc3)O[C@@H]2CO)[C@]2(C)N=C(/C(C)=C3N=C(/C=C4N=C1[C@@H](CCC(N)=O)C\4(C)C)[C@@H](CCC(N)=O)[C@]\3(C)CC(N)=O)[C@@H](CCC(N)=O)[C@]2(C)CC(N)=O.[CH2-][C@H]1O[C@@H](n2cnc3c(N)ncnc32)[C@H](O)[C@@H]1O.[Co+3] [Ado[Phe]Cba, adenosylphenolylcobamide]",MMUT activity with the cobamide (in words),[4],active
same,"KM, app relative to AdoCbl",[4],100 fold
same,activity of WT MMUT with the cobamide (in words),[2],active
